Laboratory results as given in the array DNA melting data of Ke et al. (doi:10.1101/2024.01.08.574731).

Assays:
[1] = folding enthalpy; higher = less favourable; fluorescence melt of hairpins on a sequencing array, two-state fit; details: sodium 0.088 M
In short: (§1)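 Hairpins were imaged by Cy3 fluorescence on a sequenced MiSeq flow cell with annealed Cy3 and quencher oligos, in 50 mM Na-HEPES pH 8.0, 25 mM NaCl, in 2.5 °C steps up to 60 °C. Bootstrapped two-state fits of normalised signals gave melting temperature and folding enthalpy. Four replicates were combined by inverse variance, and fitted temperatures were raised by 9.35 °C to match UV melts.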

[2] = melting temperature; fluorescence melt of hairpins on a sequencing array, two-state fit, raised by 9.35 °C to match UV melts; details: sodium 0.088 M
In short: as §1

Sequence	folding enthalpy [1] [kcal/mol]	Tm [2] [°C]
GCGGAACGAAAGTTTCGC (((.(((....))).)))	-51.9	64.8
GGCTGCGAAAGCATCGCC ((((((....)))..)))	-21.8	48.5
GCCTCGCGAAAGCACGGC (((..((....))..)))	-22.5	54.1
GCGAGCGAAAGCTGCCGC ((((((....)))..)))	-13.1	53.5
GCCGGAGGAAACCCCGAC (.(((.(....).))).)	-6.74	30.2
GCAACGCGAAAGCATAGC ((.(.((....)).).))	-9.72	37.5
GATCTCGGAAACAAGATC (((((.(....).)))))	-15	29
GCGAGGGATCGC ((((....))))	-16.6	52.1
GCAATGCGAAAGCCATGC (((..((....))..)))	-18.3	37.8
GACCAAGGAAACTCGGTC ((((.((....)).))))	-29.3	37.8
GTGAATCGAAAGATACAC (((.(((....))).)))	-27.9	46.9
GGGTGGGGAAACCCGTCC ((..(((....)))..))	-19	48.8
GCTAACGAAAGTTTAGC ((((((....))).)))	-24.2	46.9
GCAGTCGGAAACGATTGC (((.(((....))).)))	-43.6	54.4
GATCGTGCAGACGATC ((((((....))))))	-40.9	58.9
GCCCTGCGAAAGCCGTGC ((.(.((....)).).))	-11.6	31.7
GCGGATCGAAAGATCGC (((.(((....))))))	-25.6	58.1
GCATCGCGAAAGCACTGC (((..((....))..)))	-14.7	38.5
GATCTTAGGAAAGATC ((((((....))))))	-26.5	38.6
GATCTCTGGGAGATC ((((((...))))))	-34.7	53.6
GCAGATGGAAACGTTTGC (((.(.(....).).)))	-12.6	28.9
GATCCTTACAGGATC ((((((...))))))	-34.2	56
GGGTTGGGAAACCGATCC ((.(.((....)).).))	-16.3	40.3

Sequence	folding enthalpy [1] [kcal/mol]	Tm [2] [°C]
GAATACGGAAACGTACTC ((.((((....)))).))	-9.11	28.4
GGCAGCGGAAACGTTGCC ((((.((....)).))))	-40.4	61.2
GACCCACGAAAGTGCGTC (((.(((....))).)))	-26.1	46.7
GGGCAAGCGAAAGCTCCC (((..(((....))))))	-19	44.6
GCGAAGCGAAAGCATTGC ((.(.((....)).).))	-7.27	39.1
GCACCCGAAAGGGGTTGC ((((((....)))..)))	-15.4	52.3
GATCGATAATCGATC ((((((...))))))	-37.7	49.5
GGAGGGGGAAACCCCTCC (((((((....)))))))	-32	69.3
GATCAATTAGTTGATC ((((((....))))))	-35	45.6
GGTAGTGGAAACGCTACC (((((.(....).)))))	-34.9	51.7
GATGGAGGAAACCCCATC (((((.(....).)))))	-31.6	43
GATCTAAGCTTAGATC ((((((....))))))	-53.5	47.5
CGTGCGGAAACGCAGACG ((((((....)))..)))	-15.7	47.4
GCTCGACCGAAAGGTAGC (((..(((....))))))	-13.8	39
GTGCCCGAAAGGGGTCAC ((((((....)))..)))	-15.7	48.6
GCTGAGCGAAAGCGCGGC ((.(.((....)).).))	-26.3	63
GATCTTAACGAAGATC ((((((....))))))	-29.9	40
GCCCAGCGAAAGCCGAGC ((.(.((....)).).))	-7.29	40.6
GATGTACCGAAAGGTATC (((..(((....))))))	-14	32.2
GGCCAACGAAAGTTCGCC (((.(((....))).)))	-40.2	47
GGCGACCGAAAGGTGGCC (((.(((....))).)))	-29.2	67.9
GACGTAGGAAACTGCGTC ((((.((....)).))))	-45.2	51.5
GATCTTACTGAAGATC ((((((....))))))	-26.9	42.2

Sequence	folding enthalpy [1] [kcal/mol]	Tm [2] [°C]
GGAAGAACGAAAGTTTCC (((..(((....))))))	-14.9	33
GCGAGTGCGAAAGCACGC (((..(((....))))))	-9.67	59
GGGCAAGGAAACTTGCTC (.(((((....))))).)	-27.9	52.7
GACCCCCGAAAGGGTGTC (((.(((....))).)))	-25	51.8
GCAATGCGAAAGCAGCGC ((..(((....)))..))	-18.8	55.9
GGTCACGAAAGTGCCACC ((((((....)))..)))	-12.9	44.4
GCATTCGGAAACGAGTGC (((.(((....))).)))	-46.7	53
GGTCCACGAAAGTGAACC (((.(((....))).)))	-34.8	51.3
GAGTGGGGAAACCTGCTC (((..((....))..)))	-26.6	39.8
GACCCTGGAAACAGGGCC (.(((((....))))).)	-17.2	47.2
GTCTTTCCGAAAGGAGAC (((..(((....))))))	-10.6	29.2
GACGGCGCGAAAGCGGTC (((..(((....))))))	-9.91	48.2
GGGACTGCGAAAGCACCC (((..(((....))))))	-9.02	37.3
GGTACCGAAAGGTGTACC ((((((....)))..)))	-22.5	46.6
GATCTTTAATAAGATC ((((((....))))))	-31.1	40.9
GCAAAGAAATTTGC (((((....)))))	-19.4	38.9
GTTCGGGGAAACTCGGAC ((.((.(....).)).))	-25.6	39
GGTTCTTCGAAAGAAACC (((..(((....))))))	-13.4	29.1
GATCATTTATATGATC ((((((....))))))	-35.6	48.4
GGGTGGGGAAACCCACTC (.(((((....))))).)	-16.7	53
GTGTGCGGAAACGCGTAC ((..(((....)))..))	-16.3	43.7
GCCTCTCGAAAGAGCGGC (((.(((....))).)))	-37	53.4
GAAACAGGAAACTGTTTC (((((((....)))))))	-41.9	55.5

Sequence	folding enthalpy [1] [kcal/mol]	Tm [2] [°C]
GATCTATCGGTAGATC ((((((....))))))	-24.7	39.1
GATGCGGGAAACTGCGTC ((.((.(....).)).))	-21.1	44.2
GTCTTGGGAAACTAAGGC (.(((.(....).))).)	-19.4	29
GCTTGTGAAAACAAGC ((((((....))))))	-34.3	63.5
GAGCGAGGAAACTCGTTC ((.((((....)))).))	-27	48.8
GATCTCCCGGAGATC ((((((...))))))	-37.4	53.8
GTTGCCGAAAGGCGGAAC ((((((....)))..)))	-7.95	32.8
GAAACCGAAAGGTTTTTC ((((((....)))..)))	-15.6	48.8
GCGGTCGAAAGACCCGC ((((((....))).)))	-24	66.8
GGGATGGGAAACCATTCC ((.((((....)))).))	-31.1	50.2
GATCTGGCGTCAGATC ((((((....))))))	-31.8	50.9
GATCGAGATTCGATC ((((((...))))))	-41.4	50.4
GTCATAACGAAAGTTGAC (((..(((....))))))	-24.4	37.2
GCAGTCCGAAAGGATTGC (((.(((....))).)))	-46.3	60.2
GTGGATGGAAACATCCAC (((((((....)))))))	-50.1	65.1
GATCGCCTCCGCGATC ((((((....))))))	-44.6	63.9
GACCACGAAAGTGAGTC ((((((....))).)))	-30.5	52.2
GTAGTGGGAAACCACTAC (((((((....)))))))	-30.3	63.4
GCAAAACGAAAGTTTGC (((.(((....))))))	-30.6	50.8
GTAATCGAAAGATACTAC ((((((....)))..)))	-18.4	31.4
GTGCAGGGAAACCTGTGC (..((((....))))..)	-21.6	44.6
GCGGTGGGAAACCATCGC (((.(((....))).)))	-40.9	61.8
GCAGGCGAAAGCCCCTGC ((((((....)))..)))	-15.9	40.6
